Experimental data collected from several papers.
Protocols differ between the studies behind these lines.

`CC(C)(C)OC(=O)NNc1nc2nonc2nc1Nc1ccccc1F` has a half-life of 0.25 to 0.45 h (male C57BL/6 mouse, plasma; oral, 10 mg/kg).
`COc1cc(C(=O)OCCCN2CCCN(CCCOC(=O)c3cc(OC)c(OC)c(OC)c3)CC2)cc(OC)c1OC` has a half-life of 0.83 h (male CD-1 mouse, plasma; subcutaneous).
The half-life of `CCOc1ccc(N(C)S(=O)(=O)c2cc(Cl)sc2C(=O)Nc2cc(Cl)cc(C(=O)O)c2)cc1OC` is reported as 0.469 h (male C57BL/6 mouse, plasma; intraperitoneal, 10 mg/kg).
The half-life of `Nc1ncn([C@H]2C[C@H](O)[C@@H](CO)O2)c(=O)n1` is reported as 0.91 h (female C57BL/6 mouse, plasma; oral, 0.4 mg/kg).
With `CN1CCN(C(=O)[C@H](CCCN[C@@H]2C[C@H]2c2ccc(F)cc2)NC(=O)c2ccc(-n3ccnn3)cc2)CC1` the half-life was 5.66 h (CD-1 mouse, plasma; intravenous, 3 mg/kg).
With `O=C1CC[C@H](N2Cc3c(ccc4c3OCC43CCN(C[C@@H]4CCC5(CCN(c6ccc([C@@H]7c8ccc(O)cc8CC[C@@H]7c7ccccc7)cc6)CC5)OC4)CC3)C2=O)C(=O)N1` the half-life was roughly 13 h (mouse, plasma; oral, 3 mg/kg).
`O=C1CCC(N2Cc3cc(NC(=O)c4cccc(F)c4)ccc3C2=O)C(=O)N1` (stereo not shown) gave a half-life of 1.2 h (female CD-1 mouse, plasma; intravenous, 3 mg/kg).
With `CCN1CCN(Cc2ccc(NC(=O)c3ccc(C)c(NC(=O)c4cncc(-c5cccs5)c4)c3)cc2C(F)(F)F)CC1` the half-life was 2.71 h (mouse, plasma; intraperitoneal, 30 mg/kg, single dose).
`CC1=NN(/C(=N/c2nnc(C)s2)Nc2ccc(C)c(C)c2)C(c2cc(F)c(F)c(F)c2)S1` (stereo not shown) gave a half-life of 2.19 h (male CD-1 mouse, plasma; oral, 30 mg/kg).
The half-life of `COc1cc2c(NC3CCN(CCCC(=O)NCCCCCCCCCCCC(=O)N[C@H](C(=O)N4C[C@H](O)C[C@H]4C(=O)NCc4ccc(-c5scnc5C)cc4)C(C)(C)C)CC3)nc(N3CCC(F)(F)CC3)nc2cc1OCCCN1CCCC1` is reported as 1.5 h (male C57BL/6 mouse, plasma; intraperitoneal, 50 mg/kg, single dose).
With `O=[N+]([O-])c1ccc(-c2ccc(O)cc2)c2cccnc12` the half-life was 0.126 h (male CD-1 mouse, plasma; intravenous, 1 mg/kg).
For `CC(C(=O)Nc1c(F)cccc1F)N1CCN(c2ccccc2)CC1` (stereo not shown), the half-life was roughly 0.55 h (female C57BL/6 mouse, plasma; intraperitoneal, 10 mg/kg).
For `CC(=O)O[C@@]12CO[C@@H]1C[C@H](O)[C@@]1(C)C(=O)[C@H](O)C3=C(C)[C@@H](OC(=O)[C@H](O)[C@@H](NC(=O)OC(C)(C)C)c4ccccc4)C[C@@](O)([C@@H](OC(=O)c4ccccc4)[C@H]21)C3(C)C`, the half-life was 2.7 h (male Kunming mouse, liver; oral, 20 mg/kg).
